Measured values as given in publication PMC3794531 (Biomolecules & Therapeutics, 2012).

Legend:
[1] = ref Kawato et al., 1991; cited from earlier work
[2] = Stability test in PBS, MCF7 cell lysates and rat plasma; type: in vitro ADME; conditions: 5 μM, 37℃
Procedure, shortened: (§1)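 Test compound (5 μM) was incubated at 37℃ in PBS, rat plasma, or MCF7 lysate. Lysate was prepared by adding PMSF, sonicating 10 sec, and centrifuging at 4℃ and 13,200 rpm for 15 min. Samples taken over time up to 120 min were quenched in ice-cold acetonitrile and centrifuged. Supernatant was diluted in 10 mM K2HPO4 pH 7.4 and run on C18 HPLC (K2HPO4:acetonitrile 62:38, 1 ml/min) with fluorescence detection (ex 380/em 540 nm). Data are mean ± SD.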

HT29 = assay: MTT cytotoxicity test in HT29 cells; type: cell-based; conditions: Homo sapiens, HT-29, 72 h
Procedure, shortened: (§2)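 Cells were grown in DMEM with 10% FBS, 100 unit/ml penicillin and 0.1 mg/ml streptomycin at 37℃ and 5% CO2, and split near 80% confluency. They were seeded at 1×10^5 cells/well and cultured 24 h to ~80% confluency, then exposed to test compound for 72 h. MTT (0.5 mg/ml in serum-free medium) was added for 2 h, and absorbance was read at 540 nm. Data are mean ± SD.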

CT26 = assay: MTT cytotoxicity test in CT26 cells; type: cell-based
Procedure, shortened: as §2

[3] = sodium phosphate (pH 7), 120 min; ref Tallman et al., 2005; cited from earlier work
[4] = system: colon cancer-induced mice; assay: In vivo survival test in colon cancer-induced mice; conditions: intravenous, n=4
Procedure, shortened: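 Mice were anesthetized and the cecum exteriorized by laparotomy. CT26 cells (1×10^6 in 50 μl) were injected into the cecal wall, then the gut was returned and the incision closed (surgical orthotopic implantation). Test compounds were given intravenously, and survival was followed over the experimental period.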

[5] = Proportion of total lactone form in PBS, MCF7 cell lysates and rat plasma; type: in vitro ADME; conditions: 37℃
Procedure, shortened: as §1

MCF7 cells = assay: MTT cytotoxicity test in MCF7 cells; type: cell-based; conditions: Homo sapiens, MCF7, 72 h
Procedure, shortened: as §2

SMILES: CCc1c2c(nc3ccc(O)cc13)-c1cc3c(c(=O)n1C2)COC(=O)[C@]3(O)CC [SN-38, 7-ethyl-10-hydroxy-camptothecin]
- potency relative to irinotecan in terms of in vitro cytotoxicity [1]: 100 fold
- stability in MCF7 lysates ([2]; MCF7 lysates, up to 120 min): rather unstable
- compound remaining after 120 min ([2]; PBS): ~80%
- compound remaining after 120 min ([2]; rat plasma): about 60%
- EC50 (HT29): 1.32 µM
- potency compared with irinotecan (CT26; MTT assay, CT26 and HT29 (Fig. 2)): much more potent than the parent compound irinotecan
- EC50 (CT26; Mus musculus, CT26, 72 h): 17.3 µM
- percentage of SN-38 lactone remaining [3]: around 40%
- survived longer than the irinotecan-administered group [4]: at least 2 weeks
- proportion of the lactone form at 120 min ([5]; MCF7 lysates): around 40%
- proportion of the lactone form at 120 min ([5]; PBS): around 40%
- proportion of the lactone form at 120 min ([5]; all 3 conditions (PBS, MCF7 lysates, plasma)): 30-40%
- initial proportion of the lactone form ([5]; early time points, all 3 conditions (PBS, MCF7 lysates, plasma), 5 μM): 80-90%
- proportion of the lactone form at 120 min ([5]; rat plasma): ~ 30%
- EC50 (MCF7 cells): 0.248 µM

SMILES: CCc1c2c(nc3ccc(OC(=O)N4CCC(N5CCCCC5)CC4)cc13)-c1cc3c(c(=O)n1C2)COC(=O)[C@]3(O)CC [irinotecan]
- survival time [4]: < 28 days
